Assay results taken from article PMC7717452 (Journal of Enzyme Inhibition and Medicinal Chemistry, 2020).
Values joined by “and” are separate entries in the source; they are usually repeats but may differ in a detail not shown here. Identical values can stand only once. Like-named read-outs stand apart in the source and are kept apart here. One block for each compound: values may come before it.

Legend:
[1] = system: L. braziliensis amastigotes; assay: Macrophage infection assay, L. braziliensis amastigotes; assay type: cell-based, Leishmania braziliensis; conditions: for activity at 10 µM: Leishmania braziliensis, Macrophage, read-out: % infection by L. braziliensis at 10 µM; for activity at 10 µM / % infection by L. braziliensis at 5 µM: 24 h; for % infection by L. braziliensis at 5 µM: relative to infected non-treated macrophages; for SI, L. braziliensis amastigotes: selectivity index, macrophage CC50 and amastigote EC50
In short: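 J774 macrophages were plated on coverslips at 1 × 10^5 cells/mL in DMEM with 1% FBS. They were infected with stationary-phase L. braziliensis promastigotes (MHOM/BR/01/BA788; 1:20) for 2 h at room temperature, then 22 h at 35 °C. After washing, cells got test compound (5 or 10 µM, or 10–0.01 µM) in 1% DMSO for 24 h at 37 °C and 5% CO2. Cells were EtOH-fixed and DAPI-stained, and 100–200 macrophages were imaged. % infected cells is relative to DMSO.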

[2] = target: T1, LiTryS (Leishmania infantum trypanothione synthetase) (Leishmania infantum, UniProt A4I2Z3); assay: TryS activity end-point assay; assay type: biochemical; conditions: for IC50: ± 2σ, ∼30 assumed for 50 ± 5% inhibition at 30 µM
T1 sequence (A4I2Z3 1-652): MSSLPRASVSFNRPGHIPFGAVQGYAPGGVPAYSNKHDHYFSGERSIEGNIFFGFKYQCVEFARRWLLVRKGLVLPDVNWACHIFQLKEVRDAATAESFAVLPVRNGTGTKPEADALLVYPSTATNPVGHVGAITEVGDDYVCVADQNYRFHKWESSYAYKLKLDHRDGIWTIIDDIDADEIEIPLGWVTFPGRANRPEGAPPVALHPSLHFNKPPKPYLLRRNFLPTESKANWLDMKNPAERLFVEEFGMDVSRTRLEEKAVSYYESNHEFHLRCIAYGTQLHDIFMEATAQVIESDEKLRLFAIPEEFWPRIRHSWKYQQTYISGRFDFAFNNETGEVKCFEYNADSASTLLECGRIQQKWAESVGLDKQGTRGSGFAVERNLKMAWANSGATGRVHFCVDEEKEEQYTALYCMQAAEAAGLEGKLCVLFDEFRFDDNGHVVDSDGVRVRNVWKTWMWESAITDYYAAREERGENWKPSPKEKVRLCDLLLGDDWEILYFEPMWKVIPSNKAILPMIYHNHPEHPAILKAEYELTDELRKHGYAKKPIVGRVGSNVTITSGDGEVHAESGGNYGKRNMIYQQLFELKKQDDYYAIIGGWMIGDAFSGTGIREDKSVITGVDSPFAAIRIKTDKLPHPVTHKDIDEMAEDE
In short: (§1)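 Recombinant TryS end-point assay in 100 mM HEPES pH 7.4 with 5 mM DTT, 10 mM MgSO4 and 0.5 mM EDTA. ATP was 150 µM and spermidine 2 mM. GSH was 0.25 mM for LiTryS, 0.05 mM for TbTryS and 0.57 mM for TcTryS. Enzyme started the reaction and BIOMOL Green stopped it after 15 min. A650 was read after 20 min at room temperature. Values were corrected with no-enzyme blanks and for compound interference with phosphate. At least quadruplicates; IC50 is given ± 2σn-1.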

Cytotoxicity assay = assay type: cell-based, mouse; conditions: mouse, J774 macrophages (ATCC TIB67), non-infected
In short: (§2)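 J774 mouse macrophages were grown in DMEM with 10% FBS and penicillin/streptomycin at 37 °C in humidified 5% CO2. Cells were seeded at 6 × 10^4 cells/mL and exposed the next day for 24 h to test compound at 100 to 0.001 µM (200 µM for one compound). The WST-1 signal was read at A450. % cytotoxicity was calculated against DMSO-treated and untreated cells, and CC50 is given ± σn–1.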

TbTryS = target: T2, TbTryS (Trypanosoma brucei brucei, UniProt Q8IEX1); assay: TryS activity end-point assay; assay type: biochemical; conditions: IC50 value, TbTryS, ± 2σ; ~30 assumed for 50 ± 5% inhibition at 30 µM
T2 sequence (Q8IEX1 1-627): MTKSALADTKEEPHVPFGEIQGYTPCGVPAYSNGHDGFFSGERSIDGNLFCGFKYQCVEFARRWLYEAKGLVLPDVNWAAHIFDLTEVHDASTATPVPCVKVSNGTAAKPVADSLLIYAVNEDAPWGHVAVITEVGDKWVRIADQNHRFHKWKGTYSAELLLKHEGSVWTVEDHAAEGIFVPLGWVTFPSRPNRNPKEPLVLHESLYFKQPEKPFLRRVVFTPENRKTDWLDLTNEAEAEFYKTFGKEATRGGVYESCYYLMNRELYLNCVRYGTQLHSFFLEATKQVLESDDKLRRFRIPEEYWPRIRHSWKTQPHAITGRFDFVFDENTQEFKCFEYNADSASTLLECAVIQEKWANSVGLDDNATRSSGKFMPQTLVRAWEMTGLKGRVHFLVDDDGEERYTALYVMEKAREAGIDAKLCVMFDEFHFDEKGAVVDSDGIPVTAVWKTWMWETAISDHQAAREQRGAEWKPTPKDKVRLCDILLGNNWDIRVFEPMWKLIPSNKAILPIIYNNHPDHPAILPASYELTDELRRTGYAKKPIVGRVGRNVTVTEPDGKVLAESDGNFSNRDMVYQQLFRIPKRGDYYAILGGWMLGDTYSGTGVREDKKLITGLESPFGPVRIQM
In short: as §1

TcTryS = target: T3, TcTryS (Trypanosoma cruzi, UniProt Q9GT49); assay: TryS activity end-point assay; assay type: biochemical; conditions: IC50 value, TcTryS, ± 2σ; ~30 assumed for 50 ± 5% inhibition at 30 µM
T3 sequence (Q9GT49 1-647): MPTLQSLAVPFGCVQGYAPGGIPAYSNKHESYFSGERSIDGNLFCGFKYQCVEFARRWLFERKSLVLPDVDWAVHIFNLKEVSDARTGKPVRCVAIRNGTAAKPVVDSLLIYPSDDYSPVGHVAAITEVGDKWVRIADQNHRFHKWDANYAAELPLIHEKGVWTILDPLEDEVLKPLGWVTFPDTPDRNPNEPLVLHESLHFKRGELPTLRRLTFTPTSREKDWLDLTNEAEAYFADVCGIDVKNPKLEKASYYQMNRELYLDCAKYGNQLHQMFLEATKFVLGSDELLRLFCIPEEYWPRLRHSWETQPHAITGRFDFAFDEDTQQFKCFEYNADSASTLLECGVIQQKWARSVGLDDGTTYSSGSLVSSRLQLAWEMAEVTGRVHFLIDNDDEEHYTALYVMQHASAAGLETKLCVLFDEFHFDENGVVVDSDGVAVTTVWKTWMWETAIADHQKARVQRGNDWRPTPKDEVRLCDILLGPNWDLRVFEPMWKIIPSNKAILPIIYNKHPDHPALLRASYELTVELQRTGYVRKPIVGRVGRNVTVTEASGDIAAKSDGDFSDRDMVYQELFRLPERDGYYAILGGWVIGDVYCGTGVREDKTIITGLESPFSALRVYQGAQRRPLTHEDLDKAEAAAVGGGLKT
In short: as §1

[3] = system: Mouse macrophages from the cell line J774; assay: Cytotoxicity assay; assay type: cell-based; conditions: read-out: CC50, macrophages; 24 h, non-infected J774
In short: as §2

Compound: O=C(CN1C(=O)Cc2c([nH]c3ccc(Br)cc23)-c2ccc(Cl)cc21)N1CCCC1 [Compound 25]
activity at 10 µM [1]: 68 ± 8% | IC50 ([2]; IC50 value, LiTryS): 0.5 ± 0.2 µM | cytotoxicity at 24 h, 100 µM (Cytotoxicity assay): 69%

Compound: O=C(CN1C(=O)Cc2c([nH]c3ccc(Br)cc23)-c2ccc(Cl)cc21)Nc1nncs1 [Compound 16]
IC50 (TcTryS): 30 µM | IC50 ([2]; IC50 value, LiTryS): ~30 µM

Compound: O=C(CN1C(=O)Cc2c([nH]c3ccc(Br)cc23)-c2ccc(Cl)cc21)NCCN1CCOCC1 [Compound 30]
IC50 ([2]; IC50 value, LiTryS): 3.3 ± 0.1 µM

Compound: O=C(CN1C(=O)Cc2c([nH]c3ccc(Br)cc23)-c2ccc(Cl)cc21)NCCN1CCCCC1 [Compound 31]
% infection by L. braziliensis at 5 µM [1]: 49 ± 3 at 5 µM % | SI, L. braziliensis amastigotes [1]: 2 | IC50 ([2]; IC50 value, LiTryS): 0.8 ± 0.1 µM | CC50 [3]: 9 ± 1 µM

Compound: O=C(CN1C(=O)Cc2c([nH]c3ccc(Br)cc23)-c2ccc(Cl)cc21)NC1=NCCS1 [Compound 17]
IC50 ([2]; IC50 value, LiTryS): ~30 µM

Compound: CC(C)(C)OC(=O)N1CCN(C(=O)CN2C(=O)Cc3c([nH]c4ccc(Br)cc34)-c3ccc(Cl)cc32)CC1 [Compound 22]
IC50 ([2]; IC50 value, LiTryS): 30 µM and ~30 µM

Compound: O=C(CN1C(=O)Cc2c([nH]c3ccc(Br)cc23)-c2ccc(Cl)cc21)N1CCN(c2ncccn2)CC1 [Compound 23]
IC50 ([2]; IC50 value, LiTryS): 12.5 ± 0.2 µM

Now from value to compound, other results behind:

IC50 (TbTryS): ~30 µM | IC50 ([2]; IC50 value, LiTryS): 0.5 ± 0.1 µM
Compound: CCN(CC)C(=O)CN1C(=O)Cc2c([nH]c3ccc(Br)cc23)-c2ccc(Cl)cc21 [Compound 12]
activity at 10 µM [1]: 82 ± 14% | cytotoxicity at 24 h, 100 µM (Cytotoxicity assay): 24 ± 8%

IC50 ([2]; IC50 value, LiTryS): 4 ± 0.5 µM
Compound: NNC(=O)CN1C(=O)Cc2c([nH]c3ccc(Br)cc23)-c2ccc(Cl)cc21 [Compound 8]

IC50 ([2]; read-out: IC50 value, LiTryS): ~30 µM
Compound: O=C1Cc2c([nH]c3ccc(Br)cc23)-c2ccc(Cl)cc2N1CCO [Compound 2]

IC50 ([2]; IC50 value, LiTryS): 0.4 ± 0.1 µM
Compound: NCCCCNC(=O)CN1C(=O)Cc2c([nH]c3ccc(Br)cc23)-c2ccc(Cl)cc21 [Compound 35]
activity at 10 µM [1]: 116 ± 3% | cytotoxicity at 24 h, 100 µM (Cytotoxicity assay): 0%

IC50 ([2]; IC50 value, LiTryS): 5.2 ± 0.4 µM
Compound: O=C(CN1C(=O)Cc2c([nH]c3ccc(Br)cc23)-c2ccc(Cl)cc21)NC(CO)(CO)CO [Compound 14]

IC50 ([2]; IC50 value, LiTryS): 0.5 ± 0.1 µM
Compound: CCN(CC)CCNC(=O)CN1C(=O)Cc2c([nH]c3ccc(Br)cc23)-c2ccc(Cl)cc21 [Compound 28]
% infection by L. braziliensis at 5 µM [1]: 38 ± 1 at 5 µM % | SI, L. braziliensis amastigotes [1]: 2 | CC50 [3]: 6 ± 1 µM

IC50 ([2]; IC50 value, LiTryS): 1.5 ± 0.2 µM
Compound: CCNC(=O)CN1C(=O)Cc2c([nH]c3ccc(Br)cc23)-c2ccc(Cl)cc21 [Compound 11]

% TryS inhibition at 30 µM, LiTryS ([2]; 30 µM, NA = not active (enzyme activity > 95%)): 36.2 ± 3.6%
Compound: CCOC(=O)CN1C(=O)Cc2c([nH]c3ccc(Br)cc23)-c2ccc(Cl)cc21 [Compound 5]
